Sampled rows, rich in hits. Any-hit rate of the full collection: about 9.6%.
L major viab: reduces viability of Leishmania major promastigotes; resazurin fluorescence viability; inhibition, % at 10 µM; hit rate 9% among 200,000; AID 1063; in the data active = inhibition above about 50%;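 also: promastigotes grown with compound for 44 hours at 28 °C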
PMI act: increases human mannose-6-phosphate isomerase activity | AID 1214 | activation factor at 20 µM | P34949 | hit rate 0.005% among 190,000 | purified human PMI, coupled resazurin fluorescence, 20 min; active compounds read high; 1 = vehicle control, 0 substrate-free wells;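 active = activation factor of 2 or more at 20 µM, relative to plate controls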
Target sequence (P34949 whole entry, looked up): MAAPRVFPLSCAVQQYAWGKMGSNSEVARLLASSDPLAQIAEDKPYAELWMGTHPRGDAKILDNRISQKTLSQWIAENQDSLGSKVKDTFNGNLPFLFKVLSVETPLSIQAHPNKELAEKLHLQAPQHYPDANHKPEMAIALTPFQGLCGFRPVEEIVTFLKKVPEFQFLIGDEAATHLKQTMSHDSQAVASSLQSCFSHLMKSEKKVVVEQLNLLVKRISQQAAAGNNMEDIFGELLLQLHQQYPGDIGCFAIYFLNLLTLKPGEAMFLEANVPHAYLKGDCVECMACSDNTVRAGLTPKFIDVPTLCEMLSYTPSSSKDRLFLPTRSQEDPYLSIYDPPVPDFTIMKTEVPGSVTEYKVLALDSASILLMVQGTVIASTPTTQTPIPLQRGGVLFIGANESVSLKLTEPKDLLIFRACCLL
HCT116 PTEN-null: suppresses growth of cells with PTEN deletion; HCT116 PTEN-null viability, CellTiter-Glo, 60 h; active compounds read low; viability, % at 10 µM; hit rate 1.2% among 140,000; AID 827;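 active = viability at or below a set limit, 4 SD under the median of all tested compounds, cut at about 3.7% in these data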;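 also: PTEN knockout HCT116 line with beta catenin targeted HCT116 as companion control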
PMI act hi M6P: PMI (human) activation, high substrate; P34949; coupled PMI enzyme assay, resazurin fluorescence, 20 min; active compounds read high; 1 = untreated enzyme, 0 = substrate-free blank; activation factor at 20 µM; hit rate 0.34% among 190,000;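 active = activation factor of 2 or more at 20 µM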
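Material: human phosphomannose isomerase with PGI, G6PDH, diaphorase coupling enzymes / Reagent: Man-6-P substrate 1.0 mM / Dosing: single compound dose of 20 µM, 1% DMSO final / Incubation: enzyme reaction with compound 20 min at room temperature / Signal: resorufin fluorescence (Ex 544/Em 590 nm) from resazurin via diaphorase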
bCat KO growth: beta-catenin-lacking colon tumor cell growth suppression. HCT116 beta-catenin knockout viability, CellTiter-Glo, 60 h; active compounds read low. AID 818. viability, % at 10 µM. hit rate 1.5% among 140,000;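 active = viability at or under a set limit, the compound median less 4 SD, cut at about 6% in these data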;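 also: 0% = Hyamine 1622 control at 20 µM and 100% = untreated cell control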
The depositor's hits bear a star; · = no result shown.

SMILES	L major viab	PMI act	HCT116 PTEN-null	PMI act hi M6P	bCat KO growth
COC(=O)/C(=N\Nc1ccccc1)Sc1nnc(-c2ccc(OC)cc2)n1C	-4.8	1.1	92.4	1	87.4
c1ccc(COc2ccc(OCCn3cncn3)cc2)cc1	-4.9	0.9	79.0	0.9	79.7
CC(=O)NNc1nc(-c2ccccc2)cs1	-7.6	1.7	·	2.4*	·
Clc1ccc(Cl)c(OCCN2CCOCC2)c1	21.5	1	97.5	1	88.0
O=C(/C=C/c1ccccc1Cl)c1ccccc(=O)c1O	100.3*	1.3	2.1*	1.5	1.3*
COc1ccc(C(=O)N2CCN(c3nc4cc(C)ccc4cc3C#N)CC2)c(OC)c1	63.4*	0.9	64.7	1	58.0
Cc1ccc(/C=C/C(=O)c2ccccc2)cc1	18.3	0.8	0.4*	0.9	0.9*
Cc1cc([N+](=O)[O-])cc(C)c1OCC(=O)N/N=C/c1ccc(OC(=O)c2ccccc2Br)cc1	84.7*	0.9	87.3	0.9	85.4
Cc1cc(F)ccc1S(=O)(=O)Nc1ccccc1C(=O)Nc1ncn[nH]1	-1.2	1	88.4	1	98.8
Cc1ccc(O)c(C(=O)c2cnc3c(c2)c(=O)n(C)c(=O)n3C)c1	-3.1	1.1	·	1	·
CC(/C=C/c1ccco1)=N\NC(=O)CNc1cccc(C)c1	-0.4	1	·	0.8	·
Cc1cc(Nc2ccc(Cl)cc2)nc(NCc2ccccc2)n1	100.5*	0.9	1.4*	0.9	1.1*
CCS(=O)(=O)N1Cc2ccccc2CC1C(=O)Nc1nc2ccccc2s1 (stereo not drawn)	67.0*	1	74.0	0.9	80.1
Cc1cc(C)nc(-n2nc(C)cc2NC(=O)CN2CCc3ccccc3C2)n1	54.2*	1.1	2.7*	1	5.1*
COc1cc(/C=C2/C(=O)NN(c3cccc(F)c3)C2=O)ccc1OC(=O)c1ccco1	-1.1	1.1	91.6	1.2	85.7
CCOC(=O)CSc1ccc(-c2nc3ccccc3[nH]2)cn1	16.8	0.9	86.0	0.9	78.6
COC(=O)Oc1ccc(/C=C/C(=O)OC(C)C)cc1OC(=O)OC	80.3*	0.8	78.3	0.9	80.7
COc1ccc(CCn2c(-c3cc([N+](=O)[O-])cc([N+](=O)[O-])c3)nc3nc4ccccc4nc32)cc1OC	79.7*	0.9	77.9	0.9	71.6
CC(NCCC(c1ccccc1)c1ccccc1)c1ccccc1 (stereo not drawn)	80.9*	0.9	4.0	1	1.9*
COc1ccc(/C=C/C(=O)Nc2cccc(C(C)=O)c2)cc1	85.5*	1	83.2	1	85.3
COc1cc(/C=N/Nc2cccc(C)c2)ccc1OC(=O)c1cccs1	18.4	1.4	70.3	2.1*	72.7
CC1Cc2ccccc2N1C(=O)CSc1nnc2n1C(C)(C)Cc1ccccc1-2 (stereo not drawn)	52.3*	0.9	81.8	0.9	65.2
C/C(N)=C(/C#N)C(=O)CSc1cc(C)c2ccccc2n1	1.6	0.9	·	1	·
CCOc1cc(C2C(C#N)=C(N)OC(C)=C2C(C)=O)c(Br)c(Br)c1OC(C)C (stereo not drawn)	63.8*	1.1	10.5	0.8	12.3
CCn1nc(C)c(NC(=O)Nc2cccc(Cl)c2Cl)c1C	0.9	1	·	1	·
SMILES	L major viab	PMI act	HCT116 PTEN-null	PMI act hi M6P	bCat KO growth
COc1cccc(N2CCN(C(c3ccccn3)c3nnnn3C(C)(C)C)CC2)c1 (stereo not drawn)	-3.7	1.1	86.0	1	94.8
CCCCNC(=O)CCN1N=C(c2ccccc2)CCC1=O	-5.8	0.9	·	0.9	·
CC1(C)Cc2nc3nc(SCC(=O)NCCc4ccccc4)n(-c4ccccc4)c(=O)c3cc2CO1	4.8	1	91.9	1.1	89.6
COc1ccc(S(=O)(=O)N(CCc2ccccc2)CC(=O)N/N=C/c2ccc3c(c2)OCO3)cc1	98.5*	1	75.6	1	75.7
O=C(NC1CCN(C(=O)Nc2ccccc2Cl)CC1)c1ccccc1	-4.6	1	·	1	·
COC(=O)c1ccc(C(=O)OC)c(NC(=S)N2CCOCC2)c1	-2.2	0.9	·	0.9	·
Cc1ccccc1-n1nc(C)c2cc(C(=O)N3CCN(S(=O)(=O)c4ccc(Cl)cc4)CC3)sc21	37.8	0.8	65.4	0.9	65.2
CC(=O)Nc1cccc(C(=O)/C=C/c2ccc(Br)cc2)c1	100.3*	0.9	1.3*	0.9	1.5*
C/C(=N/NC(=O)c1cc2ccccc2cc1O)C1C(=O)c2ccccc2C1=O	81.2*	1.1	76.0	1.2	57.9
CC(Oc1ccc(NC(=O)c2ccco2)cc1)C(=O)N1c2ccccc2CC1C (stereo not drawn)	57.5*	1	81.6	1	99.7
O=C(C[n+]1ccc(CCSc2ccc(F)cc2)cc1)c1ccccc1	6.3	0.9	·	0.8	·
O=C(Nc1cccc(NC(=O)c2sc3ccccc3c2Cl)c1)c1ccco1	81.1*	0.9	95.0	1	88.8
CCOC(=O)C(CSCC(=O)c1ccc(Cl)cc1)NC(=O)OC(C)(C)C (stereo not drawn)	-4.5	0.9	91.6	0.9	86.7
CCOc1ccc2nc(-c3ccccc3)[nH]c2c1	30.9	0.9	15.9	0.9	12.3
COc1ccc(S(=O)(=O)N2CCOCC2)cc1NC(=O)COC(=O)c1ccc(C)s1	-1.4	1.1	·	1.1	·
CCC(C)(C)NC(=O)c1ccc2c(c1)OCCO2	-10.4	0.9	·	0.9	·
CC(=O)Nc1ccc(S(=O)(=O)N2CCCCC2c2cccnc2)cc1 (stereo not drawn)	2.8	1	84.2	0.9	88.5
CCN1CCN(C(=S)Nc2ccc(Cl)c(Cl)c2)CC1	83.7*	1	97.2	1	91.8
CCOC(=O)C1CCN(Cc2cnc(Oc3ccc(Cl)cc3C)s2)CC1	90.0*	0.8	93.0	0.9	92.7
Cc1c(C(=O)N/N=C/C(C)C)[nH]c2ccc([N+](=O)[O-])cc12	51.0*	1	91.6	1	91.0
N/C(Cc1nc(-c2ccc(Br)cc2)cs1)=N\O	-4.7	1	·	0.9	·
CCN(CC(=O)NC)S(=O)(=O)c1ccc(Br)cc1	-2.8	0.9	92.2	0.9	107.0
O=C(/C=C/c1ccc(Cl)cc1Cl)N(Cc1ccccc1)C1CCS(=O)(=O)C1 (stereo not drawn)	84.1*	0.9	69.4	1	67.7
CC(C)OCCCNC(=O)CCSc1ccc(Cl)cc1	-5.1	1	102.0	1	102.8
Cc1cc(=O)oc(C)c1C(=O)n1nc(C)c2c1C[C@@H]1[C@H]2C1(C)C	14.0	1.2	92.2	1	98.8
CN1/C(=C/C2CC(=O)N(c3ccc([N+](=O)[O-])cc3)C2=O)C(C)(C)c2ccccc21 (stereo not drawn)	-0.4	1.6	93.0	1.9	87.5
O=C(Nc1ccc(F)cc1)c1nc[nH]c1C(=O)Nc1ccccc1[N+](=O)[O-]	-7.1	0.9	1.6*	0.9	2.8*
Cc1csc(NC(=O)Cn2nc(C)c([N+](=O)[O-])c2C)n1	-2.6	1	·	1	·
